From PubChem BioAssay
Compounds with a hit are over-represented: about 2.2% of the library has one in this group of screens.
Dynein transport – inhibitors of GR-EGFP nuclear translocation, primary screen, dynein cargo transport inhibitor project, imaging, high-content, 3617.4 mouse cells | test concentration mostly 20 µM; stimulated with dexamethasone, 1 µM; active compounds read low | z-score, hits read low | 0.47% of 220,000 active;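 active = plate z-score of nuclear minus cytoplasmic receptor signal below a set negative limit, without overly bright fluorescence or cell loss, cut at about -3.5 in these data, passing the limit was not always enough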;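 also: z-score of nuclear minus cytoplasmic ring GR-EGFP intensity difference per well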
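Buffer or medium – tet-free medium with charcoal-stripped serum · Signal – automated 10x imaging of fixed Hoechst-stained cells · Also added – dexamethasone agonist, 1.0 µM final, for 30 min · Incubation – induction 48 h, compound 1 h, agonist 30 min · Read-out – GR-EGFP nuclear translocation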
PTEN del growth – growth suppression of PTEN-null HCT116, primary screen, cell-based, CellTiter-Glo. 1.2% of 140,000 active. HCT116 PTEN-null viability, 60 h; active compounds read low. viability, % at 10 µM. AID 827, 2007;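 active = viability at or below a set limit, 4 SD under the median of all tested compounds, cut at about 3.7% in these data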;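 also: PTEN knockout HCT116 line with beta catenin targeted HCT116 as companion control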
bCat KO growth – primary screen for growth suppressors in beta-catenin knockout HCT116 cells (colon tumor, human); HCT116 beta-catenin knockout viability, CellTiter-Glo, 60 h; active compounds read low; viability, % at 10 µM; 1.5% of 140,000 active; AID 818, 2007;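 active = viability at or under a set limit, the compound median less 4 SD, cut at about 6% in these data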;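 also: 0% = Hyamine 1622 control at 20 µM and 100% = untreated cell control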
Autophagy HCS – autophagy modulators in MEF cells, primary screen, imaging, high-content, MEF GFP-LC3; 0.98% of 190,000 active; MEF GFP-LC3 puncta imaging; test concentration mostly 10 µM; calls only at 10 µM (by protocol);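 active = percentage of spot-positive cells more than 3 SD above its plate mean, without a fluorescence outlier flag or 80% toxicity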;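 also: spot-positive cell cutoff set from DMSO-treated cells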
SDO1 yeast rescue – growth rescue of sdo1-depleted yeast, primary screen, S. cerevisiae, bone marrow failure model; z-score at 10 µM; AID 817, 2007; 0.21% of 140,000 active; S. cerevisiae sdo1-depleted JHY4D growth rescue, OD600 30 h; active compounds read high; pdr5 snq2 efflux-pump mutant strain;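 active = z-score above 3 at both the 24 hr and the 30 hr optical density reads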;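 also: z-score against mean and SD of all compound wells on the same plate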
* hit, by the source's call; i = inactive; · = no result given; + = active, no number.

SMILES	Dynein transport	PTEN del growth	bCat KO growth	Autophagy HCS	SDO1 yeast rescue
COc1cccc(CNC(=O)CCC2CCCN(C(=O)c3ccc(OC)c(F)c3)C2)c1 (centres undefined)	-0.527	·	·	i	·
COc1ccc(OC)c(C2=Nn3c(nnc3-c3cccc(OC(C)C)c3)SC2)c1	-0.967	75.3	63.7	i	-0.47
Nc1nnc(N)c2ccccc12	-1.08	·	·	i	·
COc1cccc(C(=O)Oc2c(CN3CCOCC3)cc(Cl)c3cccnc23)c1	-1.5	1.4*	1.6*	i	0.33
Cc1c(Cl)cccc1NC(=S)NCc1cccn1C	-0.172	99.5	95.0	i	-0.32
Cc1nn(-c2ccccc2)c(C)c1/C=N/NC(=O)CSc1nc2ccccc2c(=O)n1-c1ccc(Br)cc1	1.62	1.1*	1.1*	i	-0.68
Cc1ccc(S(=O)(=O)CCC(=O)Nc2ccc(F)cc2)cc1	0.533	·	·	i	·
Cc1ccc(Cn2c(CN3CCOCC3)nc3c2c(=O)n(C)c(=O)n3C)cc1	0.925	99.3	86.5	i	-0.4
Cc1c(Cc2ccccc2)sc(NC(=O)/C=C/c2cccc3ccccc23)c1C(N)=O	-1.1	45.4	42.9	+	-0.01
Nc1nc(SCc2ccccc2Cl)nc2nc3c(cc12)CCCC3	-0.84	91.5	102.9	i	-2.22
Cc1c(Cl)cccc1N1CC(C(=O)Nc2nccs2)CC1=O (centres undefined)	-0.154	91.2	96.7	i	0.18
c1ccc2c(c1)CCCC2C1=NCCN1 (centres undefined)	-0.468	0.8*	0.8*	i	-1.17
CC(C)C[C@H](N)c1nnc(S(=O)(=O)Cc2ccc(F)cc2)o1	-3.73*	91.2	87.9	i	-0.97
C/C(=N\NC(=O)C(c1ccccc1)c1ccccc1)c1ccccn1	-0.806	5.1	4.3*	+	-2.34
Cc1ccc(-c2cc(C(=O)NCc3ccccn3)c3ccccc3n2)cc1C	0.241	1.9*	3.4*	i	-0.81
COCc1c(C(N)=O)nnn1-c1nonc1N	-0.0506	115.1	107.7	i	0.44
CC(=O)c1sc(NC(=O)CCCOc2ccc(Cl)cc2)nc1C	-0.956	·	·	i	·
O=C(CC1SC2=NCCN2C1=O)Nc1ccc(Cl)cc1 (centres undefined)	0.438	94.4	88.4	+	1.8
CCOC(=O)c1sc(NC(=O)c2ccc(Cl)s2)cc1C	-0.112	95.8	89.5	i	-0.75
O=c1[nH]cc(COCc2ccccc2)c(=O)[nH]1	0.103	4.3	2.6*	i	0.17
Cn1cc([C@@H]2C[C@H]3CN(Cc4cccc(Cl)c4)C(=O)[C@]34CCCN24)c(-c2ccccc2)n1	1.68	·	·	i	·
CCOc1ccc(N2C(=O)CC(NCc3ccc(F)cc3)C2=O)cc1 (centres undefined)	-0.0995	101.0	81.3	+	0.69
c1ccc(CN2CCN(c3nc(-c4ccccn4)nc4ccccc34)CC2)cc1	-0.0881	13.5	32.6	i	-1.5
Cc1occc1C(=O)N1CCN(c2ncccn2)CC1	-0.8	106.7	104.4	i	0.9
C=CCn1cccc(/C=C/C(=O)c2ccc(C(C)(C)C)cc2)c1=S	-0.568	1.8*	1.4*	i	-1.37
SMILES	Dynein transport	PTEN del growth	bCat KO growth	Autophagy HCS	SDO1 yeast rescue
Cc1ccc(NS(=O)(=O)c2ccccc2Cl)c2c1CC(C)(C)O2	0.0945	105.3	107.4	i	-0.13
O=C(CSc1nnc(-c2cccnc2)n1CCc1ccccc1)N1CCCCC1	2.9	112.0	99.4	+	-0.14
COc1ccc(CC(=O)Nc2ccc(-c3noc(-c4ccc(Cl)cc4)n3)cc2)cc1	1.09	0.9*	1.6*	i	-0.9
Cc1ccc2nc(NC(=O)/C=C/c3ccc4c(c3)OCO4)sc2c1	0.537	1.2*	7.5	i	0.3
COc1cccc(NC(=O)NC2CCCc3ccccc32)c1 (centres undefined)	-0.956	·	·	i	·
Cc1ccc2oc(Nc3nc(-c4ccccc4)cc(=O)[nH]3)nc2c1	-0.851	·	·	i	·
O=C(/C=C/c1ccc2c(c1)OCO2)Nc1nc(-c2ccc(F)cc2F)cs1	0.0282	11.7	5.8*	i	-0.44
CCOC(=O)c1c(NC(=O)c2ccc(-n3cnnn3)cc2)sc2c1CCCC2	-0.463	4.6	3.4*	i	1.05
N#CC1=C(N)Oc2cc(N)ccc2C1c1cccnc1 (centres undefined)	-0.891	59.1	57.2	i	0.87
NS(=O)(=O)c1ccc(CCNCc2cc(Br)ccc2OCc2ccccc2F)cc1	-0.153	·	·	i	·
c1ccc(-c2nc(N3CCCCCC3)c3ccccc3n2)nc1	0.0992	3.4*	3.8*	i	-2.8
CCN(CC)c1cccc(OCC(=O)N(C)CCC#N)c1	-0.69	93.4	102.8	+	1.22
Cc1cccc2sc(NNC(=O)C3COc4ccccc4O3)nc12 (centres undefined)	-0.0619	0.5*	1.2*	i	-1.07
CC1CCc2cc(F)ccc2N1C(=O)c1ccc2c(c1)OCO2 (centres undefined)	0.685	83.0	87.0	+	-0.76
Oc1ccc(/C=N/Nc2ncc(Br)cn2)c(O)c1	-0.762	7.7	6.0*	i	-0.49
CC1(C)Cc2c(C#N)c(N3CCN(C(=O)c4ccco4)CC3)nc(Cc3ccccc3)c2CO1	-0.884	1.0*	1.5*	i	0.29
Cc1cccn2c(=O)c(/C=C(\C#N)S(=O)(=O)c3ccccc3)c(Oc3ccc(Cl)cc3)nc12	-0.326	2.2*	3.6*	i	-1.06
COc1ccccc1NS(=O)(=O)c1cccc(NC(=O)Nc2cccc(Cl)c2)c1	2.52	6.0	3.9*	i	-0.57
O=C(NC1CCN(C(=S)NCc2ccco2)CC1)c1cccc(F)c1	-0.553	·	·	i	·
CCOC(=O)c1sc(=NC(=O)COc2ccc(Cl)cc2)n(C)c1C	2.44	·	·	+	·
C/C(=N\NC(=O)CSCc1ccc([N+](=O)[O-])cc1)c1ccccc1O	1.5	87.2	84.3	i	0.32
CC1(C)C(C=C(Cl)Cl)C1C(=O)Nc1ccc([N+](=O)[O-])cc1 (centres undefined)	0.209	2.4*	3.9*	i	-1.14
CCN(CC)CCCNC(=O)c1cc(-c2ccc(Cl)c(Cl)c2)on1	0.0862	2.4*	2.0*	i	0.47
COc1ccc(-n2c(N3CCN(C)CC3)nc3sc4c(c3c2=O)CCCCC4)cc1	-0.000266	54.3	39.5	+	-0.93
Cc1ccccc1C(=O)N1CCN=C1SCc1ccc([N+](=O)[O-])cc1	2.1	·	·	i	·
Cc1cc2oc3c(c(=O)c2cc1C)C(c1cccc(Br)c1)N(Cc1ccco1)C3=O (centres undefined)	0.101	1.4*	1.8*	i	-0.82
